Source: ChEMBL document CHEMBL4665824, “Characterization and Discovery of a Selective Small-Molecule Modulator of Mitochondrial Complex I Targeting a Unique Binding Site” (J Med Chem, 2020)
Activity calls are given as the source filed them. The calls are words filed in the database; no cut-off is given here.

How the values were obtained:
MC65 [1] = experiment: Inhibition of mitochondrial complex 1 in human MC65 cells assessed as inhibition of ROS production incubated for 48 hrs by mitoSOX fluorescence based flow cytometry; format: cell-based
How it was run: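 MC65 cells in Opti-MEM (1.6×10^6/well) incubated with compound at 37 °C for 48 h, with or without tetracycline. Collected into HBSS and stained with mitoSOX (2.5 μM) 20 min at 37 °C. Washed twice, then mean fluorescence intensity read by flow cytometry.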

MC65 [2] = experiment: Inhibition of mitochondrial complex 1 in human MC65 cells assessed as inhibition of antimycin A-induced ROS production at 1 to 3 uM incubated for 12 hrs by mitoSOX fluorescence based flow cytometry; format: cell-based; details: dose microM 1-3, time 12.0 hrs
SH-SY5Y [3] = experiment: Inhibition of mitochondrial complex 1 in human SH-SY5Y cells assessed as inhibition of MPP+-induced mitochondrial depolarization incubated for 24 hrs by fluorescence based assay; format: cell-based
How it was run: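 SH-SY5Y cells (4×10^5 per well) were co-treated with compound and MPP+ (30 μM) for 24 h at 37 °C. TMRM was then added to 100 nM final for 30 min. Cells were trypsinized, pelleted, resuspended in PBS, and membrane potential fluorescence was read by flow cytometry.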

Cortical neuron [4] = experiment: Inhibition of mitochondrial complex 1 in mouse cortical neurons assessed as inhibition of MPP+-induced mitochondrial depolarization incubated for 24 hrs by fluorescence based assay
How it was run: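 Primary cortical neurons from E15.5 C57BL/6J embryos (DIV 14; 5×10^4 cells/well) were given compound plus MPP+ for 24 h. They were then loaded with TMRM (1 μM final, 30 min) and washed twice with PBS. Dye was released with 50% DMSO/0.5% Triton in water and read at Ex/Em 548/574 nm.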

SH-SY5Y [5] = experiment: Inhibition of mitochondrial complex 1 in human SH-SY5Y cells assessed as inhibition of MPP+-induced mitochondrial depolarization in presence of 10 uM trolox incubated for 24 hrs by fluorescence based assay; format: cell-based
How it was run: (§1)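 SH-SY5Y cells (4×10^5/well) treated with compound, NAC (10 μM) or trolox (10 μM) plus MPP+ (30 μM) for 24 h. TMRM added at 100 nM final for 30 min. Cells trypsinized, resuspended in PBS and read by flow cytometry.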

SH-SY5Y [6] = experiment: Inhibition of mitochondrial complex 1 in human SH-SY5Y cells assessed as inhibition of MPP+-induced mitochondrial depolarization in presence of 10 uM NAC incubated for 24 hrs by fluorescence based assay; format: cell-based; how it was run: as §1
MC65 [7] = experiment: Effect on mitochondrial membrane potential in human MC65 cells at 0.3 to 1 uM incubated for 48 hrs by flow cytometry; format: functional, cell-based; details: dose microM 0.3-1, time 48.0 hrs
MC65 [8] = experiment: Effect on ATP content in human MC65 cells at 0.1 to 1 uM incubated for 48 hrs; format: functional, cell-based; details: dose microM 0.1-1, time 48.0 hrs
Mus musculus [9] = organism: Mus musculus; experiment: Inhibition of mitochondrial complex 1 in permeabilized mouse brain mitochondria assessed as reduction in ROS production at 2 to 6 uM incubated for 1 hr in presence of NADH by Amplex Red and horseradish peroxidase based assay; details: dose microM 2-6, time 1.0 hrs
How it was run: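 Permeabilized mouse brain mitochondria (0.1 mg protein/ml) were pretreated with compound for 1 h at 30 °C. H2O2 release was triggered with NADH (10 μM) and detected by Amplex Red (50 μM) oxidation with HRP (0.1 U/ml) at Ex/Em 530/590 nm. Output was calibrated against an H2O2 standard curve (linear to 2 μM). N=6, mean ± SEM, Student t-test.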

Mus musculus [10] = organism: Mus musculus; experiment: Inhibition of mitochondrial complex 1 in C57BL/6 mouse cerebral cortex mitochondria assessed as modulation of maximal rate of ADP-stimulated respiration of pyruvate at 2 uM
How it was run: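 Mitochondria isolated from C57BL/6 mouse cerebral cortex (N=6) with vehicle or 2 μM compound. Oxygen consumption measured by Clark-type electrode at 30 °C with pyruvate/malate (20/5 mM) or succinate (20 mM). ADP-stimulated (state 3) and state 4 rates recorded; RCR taken as state 3/state 4, with ADP/O also derived.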

Mus musculus [11] = organism: Mus musculus; experiment: Inhibition of mitochondrial complex 2 in C57BL/6 mouse cerebral cortex mitochondria assessed as modulation of maximal rate of ADP-stimulated respiration of succinate at 2 uM
Mus musculus [12] = organism: Mus musculus; experiment: Inhibition of mitochondrial complex 1 in C57BL/6 mouse cerebral cortex mitochondria assessed as reduction in ETC enzymatic activity at 2 uM relative to control
How it was run: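 Detergent-solubilized mouse brain mitochondria (N=6) treated with 2 μM compound, then electron transport chain enzyme activities determined.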

[13] = Inhibition of mitochondrial complex 1 in 5 months old transgenic AD mouse model assessed as suppression of maximal rate of ADP-stimulated respiration of pyruvate at 50 mg/kg, po dosed 5 times/week for 2 weeks; format: functional; details: 336 h
Mus musculus [14] = experiment: Inhibition of mitochondrial complex 1 in 5 months old transgenic AD mouse model assessed as suppression of state 3 respiration of pyruvate at 50 mg/kg, po dosed 5 times/week for 2 weeks; format: functional, organism-based
Mus musculus [15] = experiment: Effect on respiratory control ratio in 5 months old transgenic AD mouse model at 50 mg/kg, po dosed 5 times/week for 2 weeks; format: functional, organism-based
Mus musculus [16] = experiment: Effect on ADP/O ratio in 5 months old transgenic AD mouse model at 50 mg/kg, po dosed 5 times/week for 2 weeks; format: functional, organism-based
[17] = Inhibition of mitochondrial complex 1 in 10 months old transgenic AD mouse model assessed as suppression of maximal rate of ADP-stimulated respiration of pyruvate at 50 mg/kg, po QD for 8 weeks; format: functional; details: 1344 h
Mus musculus [18] = experiment: Inhibition of mitochondrial complex 1 in 10 months old transgenic AD mouse model assessed as suppression of state 3 respiration of pyruvate at 50 mg/kg, po QD for 8 weeks; format: functional, organism-based
Mus musculus [19] = experiment: Effect on respiratory control ratio in 5 months old transgenic AD mouse model in presence of pyruvate and malate at 50 mg/kg, po dosed 5 times/week for 2 weeks (4.1 +/- 0.7); format: functional
[20] = Effect on ADP/O ratio in 5 months old transgenic AD mouse model in presence of pyruvate and malate at 50 mg/kg, po dosed 5 times/week for 2 weeks (2.6 +/- 0.2); format: functional
Mus musculus [21] = experiment: Effect on respiratory control ratio in 5 months old transgenic AD mouse model in presence of succinate at 50 mg/kg, po dosed 5 times/week for 2 weeks (2.5 +/- 0. 2); format: functional
[22] = Effect on ADP/O ratio in 5 months old transgenic AD mouse model in presence of succinate at 50 mg/kg, po dosed 5 times/week for 2 weeks (1.4 +/- 0.1); format: functional
Cerebral cortex [23] = experiment: Effect on ADP/O ratio in C57BL/6 mouse cerebral cortex mitochondria at 2 uM (reference value: 2.9)
Cerebral cortex [24] = experiment: Effect on respiratory control ratio in C57BL/6 mouse cerebral cortex mitochondria at 2 uM (reference value: 5.3)
MC65 [25] = experiment: Inhibition of mitochondrial complex 1 in human MC65 cells assessed as inhibition of rotenone-induced ROS production by measuring ROS production rate at 1 uM incubated for 12 hrs by mitoSOX fluorescence based flow cytometry (reference value: 8.3 RFU/min)
Cortical neuron [26] = experiment: Inhibition of mitochondrial complex 1 in mouse cortical neurons assessed as inhibition of rotenone-induced ROS production by measuring ROS production rate at 1 uM incubated for 12 hrs by mitoSOX fluorescence based flow cytometry (Rvb =3.3 RFU/min)

COc1ccc2[nH]cc(CCNC(=O)CC(=O)CCc3ccc(O)cc3)c2c1
inhibition (MC65 [1]): Dose-dependent effect | inhibition (MC65 [2]): inactive | inhibition (SH-SY5Y [3]): Dose-dependent effect | inhibition (Cortical neuron [4]): Dose-dependent effect | inhibition (SH-SY5Y [5]): Active | inhibition (SH-SY5Y [6]): Active | Activity (MC65 [7]): inactive | Activity (MC65 [8]): inactive | inhibition (Mus musculus [9]): Active | inhibition (Mus musculus [10]): Active | inhibition (Mus musculus [11]): inactive | inhibition (Mus musculus [12]): 20% | inhibition in vivo at 50 mg/kg [13]: 9% | inhibition (Mus musculus [14]): Active | Activity (Mus musculus [15]): inactive | Activity (Mus musculus [16]): inactive | inhibition in vivo at 50 mg/kg [17]: 25% | inhibition (Mus musculus [18]): Active | Ratio (Mus musculus [19]): 4.2 | Ratio [20]: 2.6 | Ratio (Mus musculus [21]): 2.7 | Ratio [22]: 1.3 | Ratio (Cerebral cortex [23]): 3.1 | Ratio (Cerebral cortex [24]): 4.7 | Activity (MC65 [25]): 5.8 RFU/min | Activity (Cortical neuron [26]): 2 RFU/min
